In the RNAGym collection of RNA variant scans (doi:10.1126/science.aae0568) one finds yeast fitness data, which are given here for 37 variants.

B1: tRNA (parent)
chain: GUUCCGUUGGCGUAAUGGUAACGCGUCUCCCUCCUAAGGAGAAGACUGCGGGUUCGAGUCCCGUACGGAACG

Fewer inactive variants are shown than the library holds.

Variants of B1 are the subject of the series. As to the kind of experiment: yeast fitness relative to wild type (ratio to wild type); higher = fitter; tRNA-Arg(CCU), competitive growth, 37 C, YPD. The essentials: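 Changes in genotype frequencies gave Darwinian fitness relative to wild type. Frequencies were read by 100-nucleotide paired-end sequencing of gene amplicons before and after pooled Saccharomyces cerevisiae strains, carrying tRNA-Arg(CCU) gene variants at the native locus, were competed in YPD at 37°C for 24 hours in six replicates. A genotype was kept only with ≥ 100 starting reads, and estimates < 0.5 were set to 0.5.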
Consider GUUCCGUUGGCGUAAUGGUAACGCGUGUCCCUCCUAAGGAGGAGACUGCGGGUUCGAGUCCCGUACGGUACG, for which the yeast fitness is not above 0.5. For GUUCCGUUGGCGUAAUGGUAACGCGUGUCCCUCCUAAGGAGACGACUGCGGGUUCCAGUCCCGUACGGAACG the value was not above 0.5; for GUUCCGUUGGCGUAAUGGUAACGCGUGUCCGUCCUAAGGAGAAGACUGCGGGUUCGAGUCCCGUACGGAACG, 0.74. For GUUCCGUUGGCGUAAUGGUAACGCGUGUCCUUCCUAAGGAGAAGACUGCGGGUUCGAGUCCCGUACGGAACG the value was 0.772.

In the case of GUUCCGUUGGCGUAAUGGUAACGCGUGUCCAUCCUAAGGAGAAGACUGCGGGUUCGAGUCCCGUACGGAACG, the yeast fitness turned out to be 0.501. For GUUCCGUUGGCGUAAUGGUAACGCGUGUCCCUCCUAAGGAGAGGACUGUGGGUUCGAGUCCCGUACGGAACG the value was 0.59. In the case of GUUCCGUUGGCGUAAUGGUAACGCGUGUACCUACUAAGGAGACGACUGCGGGUUCGAGUCCCGUACGGAACG, the yeast fitness was 0.574. As for GUUCCGUUGGCGUAAUGGUAACGCGUGUCCUUCCUAAGGAGGAGACUGCGGGCUCGAGUCCCGUACGGAACG, the yeast fitness was not above 0.5. Take GUUCCGUUGGCGUAAUGGUAACGCGUGUCUCUCCUAAGCUGAACACAACGGGCUCGAGUACCGUACGGAACG: the yeast fitness was not above 0.5. As for GUUCCGUUGGCGUAAUGGUAACGCGUGUCCCUCCUAAGGAGUUGACUGCGGGUUCGAGUCCCGUACGGAACG, the figure is 0.594.

Take GUUCCGUUGGCGUAAUGGUAACGCGUGUUCCUCCUAGGGAGAAGGCUGCGGGUUCGAGUACCGUACGAAACG: the yeast fitness was not above 0.5. As for GUUCCGUUGGCGUAAUGGUAACGCGUGUCCGUCCUAAGGAGAAGACUGCGGGAUCAAGUCCCAUACGGAACG, the figure is 0.534; as for GUUCCGUUGGCGUAAUGGUAACGCGUGUCCGUCCUAAGGAGAAGACUGCGGGUUCGAGUCCCGUACGGUACG, not above 0.5.

Turning to GUUCCGUUGGCGUAAUGGUAACGCGUGUCCCUCCUAAGGAGAAGACUGCGGGUUCGAGUCCCGUCCGGAACG, the yeast fitness is 0.641. For the variant GUUCCGUUGGCGUAAUGGUAACGCGUGUCCGUCCUAAGGAGAAGACUGCGGGUUCGAGUCGCGUACGGUACG, the yeast fitness came out at 0.55. On to GUUCCGUUGGCGUAAUGGUAACGCGUGUCCUUCCUAAGGAGAAGACUGCGGGCUCGAGUCCCGUACGGAACG, for which the yeast fitness came to 0.573. For GUUCCGUUGGCGUAAUGGUAACGCGUGUCCCUCCUAAGGAGAAGACUGCGGGUUCGAGUCCCGUGGGGAACG the value was not above 0.5. As for GUUCCGUUGGCGUAAUGGUAACGCGUGUGCCUCCUAAGGAGAAGACUGCGCGUUCGAGUCCCGUACGGAACG, the figure is not above 0.5. In the case of GUUCCGUUGGCGUAAUGGUAACGCGUGUCCAUCCUAAGGAGAAGACUGCGGGUUCAAGUCCCGUACGGAACG, the yeast fitness was not above 0.5. For GUUCCGUUGGCGUAAUGGUAACGCGUGUCCAUCCUAAGGAGAAGAAUGCGGGUUCCAGUCCCGUACGGAACG the value was not above 0.5; for GUUCCGUUGGCGUAAUGGUAACGCGUGUCCUUCCUAAGGAGAAGAGUGCGCGUUCGAGUCCCGUACGGAACG, not above 0.5; for GUUCCGUUGGCGUAAUGGUAACGCGUGUCCUUCCUAGGGAGAAGACUGCGGGUUCGACUCCCGUACGGAACG, not above 0.5. For GUUCCGUUGGCGUAAUGGUAACGCGUGUCCCUCCUAAGGAGAUGACUGCGGGCUCGAGUCCCGUACGGAACG the value was not above 0.5. As for GUUCCGUUGGCGUAAUGGUAACGCGUGUCGCUCCUAAGGAGACGACUGCGGGUUCGAGUCCCGUACGGAACG, the figure is not above 0.5; as for GUUCCGUUGGCGUAAUGGUAACGCGUGUCCCUCCUAAGGAGGAGACUGCGGGUUCGAGUCCCGCACGGAACG, not above 0.5. For the variant GUUCCGUUGGCGUAAUGGUAACGCGUGUCACUCCUAAGGAGAAGACCGCGGGUUCGAGUCCCGUACGGAACG, the yeast fitness came to 0.535.

As to GUUCCGUUGGCGUAAUGGUAACGCGUGUCCCUCCUAAGGAGAAGUCUGCGGGUUCGAGUCCCGUACAGAACG, the yeast fitness was not above 0.5.

For GUUCCGUUGGCGUAAUGGUAACGCGUGUCGCUCCUAAGGAGAAGACUGCGGGUUCGAGUCCAGUACGGAACG, the yeast fitness is not above 0.5. As for GUUCCGUUGGCGUAAUGGUAACGCGUGUCCUUCCUAAGGAGAAGACUGCGGGUUCGAGUCCCGUACGAAACG, the figure is not above 0.5; as for GUUCCGUUGGCGUAAUGGUAACGCGUGUCCCUCCUAAGGAGAAGUCUGCGGGUUCGAGUCCCGUACGGACCG, 0.614; as for GUUCCGUUGGCGUAAUGGUAACGCGUGUACCUCCUAAGGAGAAGACUGCGGGUUGGAGUCCCGUACGGAACG, not above 0.5.

For the variant GUUCCGUUGGCGUAAUGGUAACGCGUGUCGCUGCUACGGAGAAGACUGCGGCUUCGAGUCCCGUACGGAACG, the yeast fitness is not above 0.5. As for GUUCCGUUGGCGUAAUGGUAACGCGUGUCCAUCCUACGGAGAAGACUGCAGGUUCGAGUCGCGUACGGAACG, the figure is not above 0.5; as for GUUCCGUUGGCGUAAUGGUAACGCGUGUCCCUCCUAAGGAGACGAUUGCGGGUUCGAAUCCCGUACGGAACG, 1.02; as for GUUCCGUUGGCGUAAUGGUAACGCGUGUCCCUCCUAAGGAGAAGACUGCGGGUUCGAGUCCCGUUCGUAACG, 0.583. Turning to GUUCCGUUGGCGUAAUGGUAACGCGUGUCACUCCUAAGGAGAAGACUGCGGGUUCGAGUCCCGUACGGAACG, the yeast fitness came out at 0.632. As for GUUCCGUUGGCGUAAUGGUAACGCGUGUCUCUCCUAAGGAGAAGACUGCGGGUUCGAGUCCCGUACGGAACG, the figure is 0.619.
